# Measurements published in ChEMBL document CHEMBL4316595, “Synthesis and structure-activity relationship studies of parthenolide derivatives as potential anti-triple negative breast cancer agents” (Eur J Med Chem, 2019).
# Tested on: MDA-MB-231
# Assay: Antiproliferative activity against human MDA-MB-231 cells measured after 72 hrs by MTT assay
# Type: functional, cell-based
# Details: MDA-MB-231, 72 h
# How it was run: (§1)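 MTT antiproliferation assay on human breast cancer lines MDA-MB-231, SUM-159, MCF-7 and Bcap-37 and on mouse 4T1 breast cancer cells. IC50 values were taken from the MTT read-out. Adriamycin served as the positive control.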
row,Structure (SMILES),IC50 [nM]
1,C=C1C(=O)O[C@H]2[C@H]1CC/C(COC(=O)/C(C#N)=C/c1cc(OC)ccc1OC)=C\CC[C@@]1(C)O[C@@H]21,2350
2,C=C1C(=O)O[C@H]2[C@H]1CC/C(COC(=O)/C(=C/c1cc(OC)ccc1OC)c1ccccc1)=C\CC[C@@]1(C)O[C@@H]21,2010
3,COC(=O)/C=C/c1c(OC)cccc1OC,> 20000
4,C=C1C(=O)O[C@H]2[C@H]1CC/C(COC(=O)/C(=C/c1cc(OC)ccc1OC)c1ccc(SC)cc1)=C\CC[C@@]1(C)O[C@@H]21,1870
5,C=C1C(=O)O[C@H]2[C@H]1CC/C(COC(=O)/C=C/c1ccc(OC)c(OC)c1OC)=C\CC[C@@]1(C)O[C@@H]21,1770
6,C=C1C(=O)O[C@H]2[C@H]1CC/C(COC(=O)/C=C/c1cc(OC)c(OC)cc1OC)=C\CC[C@@]1(C)O[C@@H]21,1020
7,C=C1C(=O)O[C@H]2[C@H]1CC/C(COC(=O)/C(=C/c1cc(OC)ccc1OC)c1ccc(Cl)cc1)=C\CC[C@@]1(C)O[C@@H]21,2020
8,C=C1C(=O)O[C@H]2[C@H]1CC/C(COC(=O)CCc1c(OC)cccc1OC)=C\CC[C@@]1(C)O[C@@H]21,2300
9,C=C1C(=O)O[C@H]2[C@H]1CC/C(COC(=O)/C(=C/c1cc(OC)ccc1OC)c1ccc(OCC)cc1)=C\CC[C@@]1(C)O[C@@H]21,1870
10,C=C1C(=O)O[C@H]2[C@H]1CC/C(CO)=C\CC[C@@]1(C)O[C@@H]21,5590
11,C=C1C(=O)O[C@H]2[C@H]1CC/C(COC(=O)/C=C/c1c(OC)cc(OC)cc1OC)=C\CC[C@@]1(C)O[C@@H]21,1090
12,C=C1C(=O)O[C@H]2[C@H]1CC/C(COC(=O)/C(=C/c1cc(OC)ccc1OC)CCC)=C\CC[C@@]1(C)O[C@@H]21,7530
13,C=C1C(=O)O[C@H]2[C@H]1CC/C(COC(=O)/C(=C/c1cc(OC)ccc1OC)c1ccc(Br)cc1)=C\CC[C@@]1(C)O[C@@H]21,2010
14,C=C1C(=O)O[C@H]2[C@H]1CC/C(COC(=O)/C(=C/c1cc(OC)ccc1OC)CC)=C\CC[C@@]1(C)O[C@@H]21,2250
15,C=C1C(=O)O[C@H]2[C@H]1CC/C(COC(=O)/C(C)=C/c1cc(OC)ccc1OC)=C\CC[C@@]1(C)O[C@@H]21,1760
16,C=C1C(=O)O[C@H]2[C@H]1CC/C(COC(=O)c1c(OC)cccc1OC)=C\CC[C@@]1(C)O[C@@H]21,3550
17,C=C1C(=O)O[C@H]2[C@H]1CC/C(COC(=O)/C(=C/c1cc(OC)ccc1OC)c1ccc(C(F)(F)F)cc1)=C\CC[C@@]1(C)O[C@@H]21,1980
18,COc1cccc(OC)c1/C=C/C(=O)OC/C1=C/CC[C@@]2(C)O[C@H]2[C@H]2OC(=O)[C@@H](C)[C@@H]2CC1,7600
19,C=C1C(=O)O[C@H]2[C@H]1CC/C(COC(=O)/C(=C/c1cc(OC)ccc1OC)c1ccc(F)cc1)=C\CC[C@@]1(C)O[C@@H]21,1960
20,COC(=O)/C=C/c1cc(OC)ccc1OC,> 50000
21,C=C1C(=O)O[C@H]2[C@H]1CC/C(COC(=O)/C=C/c1cc(OC)c(OC)c(OC)c1)=C\CC[C@@]1(C)O[C@@H]21,950
22,C=C1C(=O)O[C@H]2[C@H]1CC/C(COC(=O)/C(=C/c1cc(OC)ccc1OC)c1ccc(C)cc1)=C\CC[C@@]1(C)O[C@@H]21,2950
23,COc1ccc(OC)c(/C=C/C(=O)OC/C2=C/CC[C@@]3(C)O[C@H]3[C@H]3OC(=O)[C@@H](C)[C@@H]3CC2)c1,6800
24,C=C1C(=O)O[C@H]2[C@H]1CC/C(COC(=O)CCc1cc(OC)ccc1OC)=C\CC[C@@]1(C)O[C@@H]21,1880
25,C=C1C(=O)O[C@H]2[C@H]1CC/C(COC(=O)/C=C/c1cc(OC)cc(OC)c1)=C\CC[C@@]1(C)O[C@@H]21,2020
26,C=C1C(=O)O[C@H]2[C@H]1CC/C(COC(=O)/C(=C/c1cc(OC)ccc1OC)c1ccc(OC)cc1)=C\CC[C@@]1(C)O[C@@H]21,2510

# Results, then the compound that gave them:
row,IC50 [nM],Structure (SMILES)
1,2790,C=C1C(=O)O[C@H]2[C@H]1CC/C(COC(=O)/C=C/c1ccncc1)=C\CC[C@@]1(C)O[C@@H]21
2,1790,C=C1C(=O)O[C@H]2[C@H]1CC/C(COC(=O)/C=C/c1ccccc1C)=C\CC[C@@]1(C)O[C@@H]21
3,1590,C=C1C(=O)O[C@H]2[C@H]1CC/C(COC(=O)/C=C/c1c(F)cccc1F)=C\CC[C@@]1(C)O[C@@H]21
4,1220,C=C1C(=O)O[C@H]2[C@H]1CC/C(COC(=O)/C=C/c1ccc(Cl)cc1)=C\CC[C@@]1(C)O[C@@H]21
5,1020,C=C1C(=O)O[C@H]2[C@H]1CC/C(COC(=O)/C=C/c1ccc(Br)cc1)=C\CC[C@@]1(C)O[C@@H]21
6,2290,C=C1C(=O)O[C@H]2[C@H]1CC/C(COC(=O)/C=C/c1ccccn1)=C\CC[C@@]1(C)O[C@@H]21
7,1800,C=C1C(=O)O[C@H]2[C@H]1CC/C(COC(=O)/C=C/c1ccccc1F)=C\CC[C@@]1(C)O[C@@H]21
8,2250,C=C1C(=O)O[C@H]2[C@H]1CC/C(COC(=O)/C=C/c1ccco1)=C\CC[C@@]1(C)O[C@@H]21
9,740,C=C1C(=O)O[C@H]2[C@H]1CC/C(COC(=O)/C=C/c1ccccc1C(F)(F)F)=C\CC[C@@]1(C)O[C@@H]21
10,1800,C=C1C(=O)O[C@H]2[C@H]1CC/C(COC(=O)/C=C/c1ccc(C#N)cc1)=C\CC[C@@]1(C)O[C@@H]21
11,1590,C=C1C(=O)O[C@H]2[C@H]1CC/C(COC(=O)/C=C/c1c(Cl)cccc1Cl)=C\CC[C@@]1(C)O[C@@H]21
12,1890,C=C1C(=O)O[C@H]2[C@H]1CC/C(COC(=O)/C=C/c1ccc(O)cc1)=C\CC[C@@]1(C)O[C@@H]21
13,1730,C=C1C(=O)O[C@H]2[C@H]1CC/C(COC(=O)/C=C/c1cccc(F)c1)=C\CC[C@@]1(C)O[C@@H]21
14,1780,C=C1C(=O)O[C@H]2[C@H]1CC/C(COC(=O)/C=C/c1cccc(Cl)c1)=C\CC[C@@]1(C)O[C@@H]21
15,1950,C=C1C(=O)O[C@H]2[C@H]1CC/C(COC(=O)/C=C/c1ccc(OC)c(OC)c1)=C\CC[C@@]1(C)O[C@@H]21
16,1320,C=C1C(=O)O[C@H]2[C@H]1CC/C(COC(=O)/C=C/c1ccc(F)cc1)=C\CC[C@@]1(C)O[C@@H]21
17,1930,C=C1C(=O)O[C@H]2[C@H]1CC/C(COC(=O)/C=C/c1ccc([N+](=O)[O-])cc1)=C\CC[C@@]1(C)O[C@@H]21
18,1730,C=C1C(=O)O[C@H]2[C@H]1CC/C(COC(=O)/C=C/c1ccc(OC)cc1)=C\CC[C@@]1(C)O[C@@H]21

row,IC50 [nM],Structure (SMILES)
1,1330,C=C1C(=O)O[C@H]2[C@H]1CC/C(COC(=O)/C=C/c1ccccc1Br)=C\CC[C@@]1(C)O[C@@H]21
2,1420,C=C1C(=O)O[C@H]2[C@H]1CC/C(COC(=O)/C=C/c1ccccc1Cl)=C\CC[C@@]1(C)O[C@@H]21
3,1800,C=C1C(=O)O[C@H]2[C@H]1CC/C(COC(=O)/C=C/c1ccc3c(c1)OCO3)=C\CC[C@@]1(C)O[C@@H]21
4,1500,C=C1C(=O)O[C@H]2[C@H]1CC/C(COC(=O)/C=C/c1c(Br)cccc1Br)=C\CC[C@@]1(C)O[C@@H]21
5,1480,C=C1C(=O)O[C@H]2[C@H]1CC/C(COC(=O)/C=C/c1ccc3ccccc3c1)=C\CC[C@@]1(C)O[C@@H]21
6,1740,C=C1C(=O)O[C@H]2[C@H]1CC/C(COC(=O)/C=C/c1cccc(OC)c1OC)=C\CC[C@@]1(C)O[C@@H]21
7,2520,C=C1C(=O)O[C@H]2[C@H]1CC/C(COC(=O)/C=C/c1ccc(C(F)(F)F)cc1)=C\CC[C@@]1(C)O[C@@H]21
8,1640,C=C1C(=O)O[C@H]2[C@H]1CC/C(COC(=O)/C=C/c1cccc(Br)c1)=C\CC[C@@]1(C)O[C@@H]21
9,3270,C=C1C(=O)O[C@H]2[C@H]1CC/C(COC(=O)/C=C/c1cccnc1)=C\CC[C@@]1(C)O[C@@H]21
10,2010,C=C1C(=O)O[C@H]2[C@H]1CC/C(COC(=O)/C=C/c1ccc(O)c(OC)c1)=C\CC[C@@]1(C)O[C@@H]21
11,1580,C=C1C(=O)O[C@H]2[C@H]1CC/C(COC(=O)/C=C/c1ccc(OCC)cc1)=C\CC[C@@]1(C)O[C@@H]21
12,1840,C=C1C(=O)O[C@H]2[C@H]1CC/C(COC(=O)/C=C/c1cccc(OC)c1)=C\CC[C@@]1(C)O[C@@H]21
13,1330,C=C1C(=O)O[C@H]2[C@H]1CC/C(COC(=O)/C=C/c1ccc(C(C)C)cc1)=C\CC[C@@]1(C)O[C@@H]21
14,830,C=C1C(=O)O[C@H]2[C@H]1CC/C(COC(=O)/C=C/c1cccc(C(F)(F)F)c1)=C\CC[C@@]1(C)O[C@@H]21
15,2270,C=C1C(=O)O[C@H]2[C@H]1CC/C(COC(=O)/C=C/c1ccc(C)cc1)=C\CC[C@@]1(C)O[C@@H]21
16,1080,C=C1C(=O)O[C@H]2[C@H]1CC/C(COC(=O)/C=C/c1cccc(C)c1)=C\CC[C@@]1(C)O[C@@H]21
17,1150,C=C1C(=O)O[C@H]2[C@H]1CC/C(COC(=O)/C=C/c1ccc(OC(C)=O)cc1)=C\CC[C@@]1(C)O[C@@H]21
18,1800,C=C1C(=O)O[C@H]2[C@H]1CC/C(COC(=O)/C=C/c1cccs1)=C\CC[C@@]1(C)O[C@@H]21

# Tested on: 4T1
# Assay: Antiproliferative activity against mouse 4T1 cells measured after 72 hrs by MTT assay
# Type: functional, cell-based
# Details: 4T1, 72 h
# How it was run: as §1
row,Structure (SMILES),IC50 [nM]
1,C=C1C(=O)O[C@H]2[C@H]1CC/C(COC(=O)/C=C/c1ccccc1C(F)(F)F)=C\CC[C@@]1(C)O[C@@H]21,1160
2,C=C1C(=O)O[C@H]2[C@H]1CC/C(COC(=O)/C=C/c1cc(OC)c(OC)c(OC)c1)=C\CC[C@@]1(C)O[C@@H]21,630
3,C=C1C(=O)O[C@H]2[C@H]1CC/C(COC(=O)/C=C/c1cccc(C(F)(F)F)c1)=C\CC[C@@]1(C)O[C@@H]21,1480

# Tested on: SUM-159-PT
# Assay: Antiproliferative activity against human SUM159 cells measured after 72 hrs by MTT assay
# Type: functional, cell-based
# Details: not given
# How it was run: as §1
row,Structure (SMILES),IC50 [nM]
1,C=C1C(=O)O[C@H]2[C@H]1CC/C(COC(=O)/C=C/c1ccccc1C(F)(F)F)=C\CC[C@@]1(C)O[C@@H]21,850
2,C=C1C(=O)O[C@H]2[C@H]1CC/C(COC(=O)/C=C/c1cc(OC)c(OC)c(OC)c1)=C\CC[C@@]1(C)O[C@@H]21,860
3,C=C1C(=O)O[C@H]2[C@H]1CC/C(COC(=O)/C=C/c1cccc(C(F)(F)F)c1)=C\CC[C@@]1(C)O[C@@H]21,640

# Tested on: MCF7
# Assay: Antiproliferative activity against human MCF7 cells measured after 72 hrs by MTT assay
# Type: functional, cell-based
# Details: MCF7, 72 h
# How it was run: as §1
row,Structure (SMILES),IC50 [nM]
1,C=C1C(=O)O[C@H]2[C@H]1CC/C(COC(=O)/C=C/c1ccccc1C(F)(F)F)=C\CC[C@@]1(C)O[C@@H]21,2010
2,C=C1C(=O)O[C@H]2[C@H]1CC/C(COC(=O)/C=C/c1cc(OC)c(OC)c(OC)c1)=C\CC[C@@]1(C)O[C@@H]21,1390
3,C=C1C(=O)O[C@H]2[C@H]1CC/C(COC(=O)/C=C/c1cccc(C(F)(F)F)c1)=C\CC[C@@]1(C)O[C@@H]21,2150

# Tested on: Bcap37
# Assay: Antiproliferative activity against human Bcap37 cells measured after 72 hrs by MTT assay
# Type: functional, cell-based
# Details: Bcap37, 72 h
# How it was run: as §1
row,Structure (SMILES),IC50 [nM]
1,C=C1C(=O)O[C@H]2[C@H]1CC/C(COC(=O)/C=C/c1ccccc1C(F)(F)F)=C\CC[C@@]1(C)O[C@@H]21,1890
2,C=C1C(=O)O[C@H]2[C@H]1CC/C(COC(=O)/C=C/c1cc(OC)c(OC)c(OC)c1)=C\CC[C@@]1(C)O[C@@H]21,1960
3,C=C1C(=O)O[C@H]2[C@H]1CC/C(COC(=O)/C=C/c1cccc(C(F)(F)F)c1)=C\CC[C@@]1(C)O[C@@H]21,1860
